pIC50: −log10 of the molar value. ≈ marks a conversion by molar mass, not a printed value.
Legend:
TZM = assay: Cytotoxicity against human TZM-bl cells incubated for 3 days by MTS assay; type: cell-based; conditions: 72 h
[1] = Solubility of compound in pH 7.4 PBS buffer at 1 mg incubated for overnight by LC-MS/MS analysis; type: physicochemical; conditions: in vitro
Outline: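 Aqueous solubility was measured in phosphate buffer at pH 7.4 and reported in mg/mL.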

[2] = Apparent permeability from apical to basolateral side in human Caco2 cells at 5 uM measured for 120 mins by LC-MS/MS analysis; type: ADME, cell-based; conditions: caco-2, 2 h
[3] = Apparent permeability from basolateral side to apical side in human Caco2 cells at 5 uM measured for 120 mins by LC-MS/MS analysis; type: ADME, cell-based; conditions: caco-2, 2 h
[4] = Apparent permeability from apical to basolateral side in human Caco2 cells at 5 uM preincubated with vals-podar for 30 mins and measured for 120 mins by LC-MS/MS analysis; type: ADME, cell-based; conditions: Caco-2, with valspodar (printed as vals-podar; concentration not stated)
Outline: (§1)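 Bidirectional Caco-2 transport run with the P-gp inhibitor valspodar at 1 μM. Papp is given as ×10−6 cm/sec for each direction, and the efflux ratio is taken from B-to-A over A-to-B.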

[5] = Apparent permeability from basolateral side to apical side in human Caco2 cells at 5 uM preincubated with vals-podar for 30 mins and measured for 120 mins by LC-MS/MS analysis; type: ADME, cell-based; conditions: Caco-2, with valspodar (printed as vals-podar; concentration not stated); outline: as §1
[6] = Metabolic stability in human liver microsomes assessed as parent compound remaining at 3 uM preincubated for 3 mins followed by NADPH addition and measured up to 120 mins by LC-MS/MS analysis; type: ADME, Microsome; conditions: read-out: Stability
[7] = Intrinsic clearance in human liver microsomes at 3 uM preincubated for 3 mins followed by NADPH addition and measured up to 120 mins by LC-MS/MS analysis; type: ADME, Microsome; conditions: 2 h
[8] = Half life in human liver microsomes at 3 uM preincubated for 3 mins followed by NADPH addition and measured up to 120 mins by LC-MS/MS analysis; type: ADME, Microsome; conditions: 2 h
[9] = Protein binding in human plasma at 5 uM measured for 4 hrs by LC-MS/MS analysis; type: ADME, cell-free
Cytochrome P450 1A2 = biological target: T1, Cytochrome P450 1A2 (Homo sapiens, UniProt P05177); assay: Inhibition of CYP1A2 in human liver microsomes using phenacetin as substrate preincubated for 5 mins followed by NADPH addition and measured for 10 to 30 mins by LC-MS/MS analysis; type: ADME
T1 sequence (P05177 whole entry): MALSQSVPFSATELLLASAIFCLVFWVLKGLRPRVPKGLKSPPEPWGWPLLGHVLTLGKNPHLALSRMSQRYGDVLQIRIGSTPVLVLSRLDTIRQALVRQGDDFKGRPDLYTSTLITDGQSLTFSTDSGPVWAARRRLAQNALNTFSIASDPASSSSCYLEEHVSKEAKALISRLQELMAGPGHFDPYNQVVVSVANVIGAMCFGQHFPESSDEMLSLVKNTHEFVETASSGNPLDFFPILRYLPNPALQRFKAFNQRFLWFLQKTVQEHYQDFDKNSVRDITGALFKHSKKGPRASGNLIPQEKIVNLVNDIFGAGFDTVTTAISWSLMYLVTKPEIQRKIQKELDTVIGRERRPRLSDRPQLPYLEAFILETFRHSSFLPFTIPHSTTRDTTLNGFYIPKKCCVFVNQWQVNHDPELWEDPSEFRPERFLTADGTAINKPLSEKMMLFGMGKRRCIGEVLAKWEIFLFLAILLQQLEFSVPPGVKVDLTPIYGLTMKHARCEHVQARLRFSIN
Outline: (§2)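 Inhibition was screened in a panel of eight CYP450 isoforms, with test concentrations escalated up to 100 μM.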

Cytochrome P450 2B6 = biological target: T2, Cytochrome P450 2B6 (Homo sapiens, UniProt P20813); assay: Inhibition of CYP2B6 in human liver microsomes using bupropion as substrate preincubated for 5 mins followed by NADPH addition and measured for 10 to 30 mins by LC-MS/MS analysis; type: ADME; outline: as §2
T2 sequence (P20813 whole entry): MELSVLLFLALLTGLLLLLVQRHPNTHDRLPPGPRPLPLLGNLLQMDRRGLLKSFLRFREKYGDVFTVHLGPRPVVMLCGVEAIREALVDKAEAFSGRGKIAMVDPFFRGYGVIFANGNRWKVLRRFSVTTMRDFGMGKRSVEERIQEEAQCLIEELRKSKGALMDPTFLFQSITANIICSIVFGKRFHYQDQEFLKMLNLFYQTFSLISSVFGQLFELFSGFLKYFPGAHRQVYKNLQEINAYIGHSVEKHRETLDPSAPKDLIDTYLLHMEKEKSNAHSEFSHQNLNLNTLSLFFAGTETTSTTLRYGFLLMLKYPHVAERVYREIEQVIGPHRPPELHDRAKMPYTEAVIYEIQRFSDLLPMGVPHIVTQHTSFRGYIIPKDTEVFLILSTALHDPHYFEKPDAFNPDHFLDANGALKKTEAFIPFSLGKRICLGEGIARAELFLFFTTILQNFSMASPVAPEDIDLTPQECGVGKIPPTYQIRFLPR

Cytochrome P450 2C8 = biological target: T3, Cytochrome P450 2C8 (Homo sapiens, UniProt P10632); assay: Inhibition of CYP2C8 in human liver microsomes using amodiaquine as substrate preincubated for 5 mins followed by NADPH addition and measured for 10 to 30 mins by LC-MS/MS analysis; type: ADME; outline: as §2
T3 sequence (P10632 whole entry): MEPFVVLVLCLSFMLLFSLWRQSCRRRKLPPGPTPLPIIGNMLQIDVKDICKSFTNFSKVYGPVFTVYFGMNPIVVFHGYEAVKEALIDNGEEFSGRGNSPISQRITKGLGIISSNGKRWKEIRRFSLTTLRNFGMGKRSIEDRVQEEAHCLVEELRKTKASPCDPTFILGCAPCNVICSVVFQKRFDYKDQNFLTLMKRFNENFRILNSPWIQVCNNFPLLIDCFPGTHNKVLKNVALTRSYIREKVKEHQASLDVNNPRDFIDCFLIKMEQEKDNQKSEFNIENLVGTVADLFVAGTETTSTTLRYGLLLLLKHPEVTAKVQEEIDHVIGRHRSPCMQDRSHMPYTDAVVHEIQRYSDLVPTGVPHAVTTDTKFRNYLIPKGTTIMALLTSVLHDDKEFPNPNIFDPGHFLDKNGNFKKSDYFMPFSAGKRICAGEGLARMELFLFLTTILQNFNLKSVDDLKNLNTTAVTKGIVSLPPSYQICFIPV

Cytochrome P450 2C9 = Cytochrome P450 2C9 (Homo sapiens, UniProt P11712); assay: Inhibition of CYP2C9 in human liver microsomes using diclofenac as substrate preincubated for 5 mins followed by NADPH addition and measured for 10 to 30 mins by LC-MS/MS analysis; type: ADME; outline: as §2
Cytochrome P450 2C19 = Cytochrome P450 2C19 (Homo sapiens, UniProt P33261); assay: Inhibition of CYP2C19 in human liver microsomes using S-mephenytoin as substrate preincubated for 5 mins followed by NADPH addition and measured for 10 to 30 mins by LC-MS/MS analysis; type: ADME; outline: as §2
Cytochrome P450 2D6 = Cytochrome P450 2D6 (Homo sapiens, UniProt P10635); assay: Inhibition of CYP2D6 in human liver microsomes using bufuralol as substrate preincubated for 5 mins followed by NADPH addition and measured for 10 to 30 mins by LC-MS/MS analysis; type: ADME; outline: as §2
CYP3A [10] = biological target: T4, CYP3A (Homo sapiens, UniProt P08684+P20815+P24462+Q9HB55); assay: Inhibition of CYP3A in human liver microsomes using testosterone as substrate preincubated for 5 mins followed by NADPH addition and measured for 10 to 30 mins by LC-MS/MS analysis; type: ADME; conditions: probe testosterone; outline: as §2
CYP3A [11] = biological target: T4, CYP3A; assay: Inhibition of CYP3A in human liver microsomes using midazolam as substrate preincubated for 5 mins followed by NADPH addition and measured for 10 to 30 mins by LC-MS/MS analysis; type: ADME; conditions: probe midazolam; outline: as §2
[12] = Cytotoxicity against dog Cf2Th-CCR5 cells infected with CD4-dependent pseudovirus HIV1 ADA incubated for 48 hrs by MTS assay

Cytochrome P450 2C9, sequence (P11712 whole entry): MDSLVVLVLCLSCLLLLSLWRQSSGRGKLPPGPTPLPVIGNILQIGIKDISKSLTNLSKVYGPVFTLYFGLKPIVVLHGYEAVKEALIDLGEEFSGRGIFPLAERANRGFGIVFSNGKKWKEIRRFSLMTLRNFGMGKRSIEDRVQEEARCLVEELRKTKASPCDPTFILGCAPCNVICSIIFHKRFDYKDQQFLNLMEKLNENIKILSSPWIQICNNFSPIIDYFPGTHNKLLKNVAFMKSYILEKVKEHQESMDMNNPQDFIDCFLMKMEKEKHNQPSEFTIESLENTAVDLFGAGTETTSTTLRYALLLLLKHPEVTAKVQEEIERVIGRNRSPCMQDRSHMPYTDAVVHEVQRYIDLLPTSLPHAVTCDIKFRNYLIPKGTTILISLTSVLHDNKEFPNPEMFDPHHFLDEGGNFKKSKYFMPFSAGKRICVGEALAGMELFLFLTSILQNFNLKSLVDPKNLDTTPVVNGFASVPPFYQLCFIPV
Cytochrome P450 2D6, sequence (P10635 whole entry): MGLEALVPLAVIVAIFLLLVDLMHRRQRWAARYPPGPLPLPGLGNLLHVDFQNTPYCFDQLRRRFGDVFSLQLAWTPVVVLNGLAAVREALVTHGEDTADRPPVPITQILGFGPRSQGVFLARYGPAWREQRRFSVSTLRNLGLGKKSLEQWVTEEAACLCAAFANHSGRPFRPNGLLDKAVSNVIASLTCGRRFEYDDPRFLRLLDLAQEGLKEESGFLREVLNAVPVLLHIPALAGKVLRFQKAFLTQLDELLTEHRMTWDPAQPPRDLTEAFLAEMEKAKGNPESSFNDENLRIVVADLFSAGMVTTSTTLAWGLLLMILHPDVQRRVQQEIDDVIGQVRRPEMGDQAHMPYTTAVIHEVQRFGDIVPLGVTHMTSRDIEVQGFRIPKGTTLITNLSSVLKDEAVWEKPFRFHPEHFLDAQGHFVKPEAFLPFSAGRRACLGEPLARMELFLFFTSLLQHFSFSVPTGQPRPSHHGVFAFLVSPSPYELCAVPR
Cytochrome P450 2C19, sequence (P33261 whole entry): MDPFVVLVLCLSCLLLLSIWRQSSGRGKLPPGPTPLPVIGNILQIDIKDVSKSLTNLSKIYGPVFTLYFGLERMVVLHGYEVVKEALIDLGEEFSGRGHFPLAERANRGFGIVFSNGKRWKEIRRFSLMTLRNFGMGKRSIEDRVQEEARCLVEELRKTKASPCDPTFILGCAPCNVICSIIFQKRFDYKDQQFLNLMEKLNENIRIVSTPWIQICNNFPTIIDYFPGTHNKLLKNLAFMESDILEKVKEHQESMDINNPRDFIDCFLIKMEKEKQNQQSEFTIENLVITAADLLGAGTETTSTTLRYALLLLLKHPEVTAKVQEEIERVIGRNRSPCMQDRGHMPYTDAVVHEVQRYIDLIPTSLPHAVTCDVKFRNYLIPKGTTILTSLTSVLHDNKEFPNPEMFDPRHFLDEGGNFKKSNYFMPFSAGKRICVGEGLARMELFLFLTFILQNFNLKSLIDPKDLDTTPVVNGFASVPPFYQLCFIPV

Cc1cc(-c2ccc(C(F)(F)F)cn2)[nH]c1C(=O)N[C@@H](CN)c1ncc(CO)s1
CC50 (TZM): 109 µM | solubility [1]: 734 µg/mL (≈ 1730 µM) | Papp [2]: 6.51 ×10⁻⁶ cm/s | Papp [3]: 20.3 ×10⁻⁶ cm/s | Papp A→B at 2 h, 5 µM [4]: 14 ×10⁻⁶ cm/s | Papp B→A at 2 h, 5 µM [5]: 10.5 ×10⁻⁶ cm/s | remaining at 2 h, 3 µM [6]: 93.5% | CLH [7]: < 11.6 µL/min/mg | t1/2 [8]: > 2 h | PPB [9]: 99.2% | pIC50 (Cytochrome P450 1A2): 4.15 | pIC50 (Cytochrome P450 2B6): 4.07 | pIC50 (Cytochrome P450 2C8): < 4.00 | pIC50 (Cytochrome P450 2C9): < 4.00 | pIC50 (Cytochrome P450 2C19): < 4.00 | pIC50 (Cytochrome P450 2D6): < 4.00 | pIC50 (CYP3A [10]): < 4.21 | pIC50 (CYP3A [11]): < 4.00 | Activity [12]: Non-Toxic
